Experimental data gathered from unrelated publications.
Target: Muscle, skeletal receptor tyrosine-protein kinase (MUSK, Homo sapiens, UniProt O15146)
Sequence (O15146 24-869, as in one of the studies): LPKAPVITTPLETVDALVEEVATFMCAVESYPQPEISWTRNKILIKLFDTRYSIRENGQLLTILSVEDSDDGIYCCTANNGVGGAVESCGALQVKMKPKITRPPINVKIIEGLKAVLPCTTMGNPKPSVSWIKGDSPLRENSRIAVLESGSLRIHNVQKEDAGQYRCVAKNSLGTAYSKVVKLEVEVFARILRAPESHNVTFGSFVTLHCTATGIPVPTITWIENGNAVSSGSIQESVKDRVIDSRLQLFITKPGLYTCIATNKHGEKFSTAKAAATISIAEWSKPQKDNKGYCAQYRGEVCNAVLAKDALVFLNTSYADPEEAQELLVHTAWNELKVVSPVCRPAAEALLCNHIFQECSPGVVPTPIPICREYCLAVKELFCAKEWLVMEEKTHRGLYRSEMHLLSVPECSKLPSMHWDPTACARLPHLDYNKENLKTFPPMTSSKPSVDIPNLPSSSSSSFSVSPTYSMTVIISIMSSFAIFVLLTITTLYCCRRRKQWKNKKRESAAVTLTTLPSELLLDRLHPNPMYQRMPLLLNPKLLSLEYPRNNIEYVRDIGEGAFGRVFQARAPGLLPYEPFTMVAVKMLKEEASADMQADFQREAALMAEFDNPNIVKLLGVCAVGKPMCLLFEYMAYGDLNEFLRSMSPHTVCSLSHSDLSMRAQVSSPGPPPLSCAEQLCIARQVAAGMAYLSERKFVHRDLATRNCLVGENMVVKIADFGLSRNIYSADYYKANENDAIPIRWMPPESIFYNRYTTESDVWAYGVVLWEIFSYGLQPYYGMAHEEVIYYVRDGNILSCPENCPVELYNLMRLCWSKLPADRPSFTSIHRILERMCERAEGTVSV

| Compound | assay | setting | measurement | value |
| --- | --- | --- | --- | --- |
| Oc1cccc(-c2nc(N3CCOCC3)c3oc4ncccc4c3n2)c1 | cell-free assay | 0.5 µM | remaining signal | 87.8% |
| CCN(CC)CCNC(=O)c1c(C)[nH]c(/C=C2\C(=O)Nc3ccc(F)cc32)c1C | enzyme activity, inhibitor | 0.3 µM | inhibition | 98% |
| C[C@@H]1CN(c2cc(-c3nn(C)c4ccc(OC5(C)CC5)cc34)ncn2)C[C@H](C)O1 | cell-free assay, competition with immobilised ligand | 1 µM | remaining binding | 92% |
| CC(C)(C)c1nc2c(s1)c1nc(N)ncc1c1ccc(NS(=O)(=O)c3c(F)cccc3F)c(F)c12 | enzyme activity, inhibitor, radiometric | 1 µM | remaining activity | 80% |
| CCCS(=O)(=O)Nc1ccc(F)c(C(=O)c2c[nH]c3ncc(-c4ccc(Cl)cc4)cc23)c1F | enzyme activity, inhibitor | 1 µM | inhibition | < 10% |
| Cc1ccc(C(=O)NCc2ccsc2)cc1C#Cc1cn(C(C)C)c2ncnc(N)c12 | enzyme activity, inhibitor | 1 µM | activity vs control | 73% |
| COc1cc2ncnc(Nc3ccc(Oc4ccccc4)c(C)c3C)c2cc1OC | enzyme activity, inhibitor | 1 µM | inhibition | -2% |
| Nc1ncnc2occ(-c3ccc(NC(=O)Nc4cc(C(F)(F)F)ccc4F)cc3)c12 | cell-free assay, inhibitor | 20 µM | remaining signal | 0% |
| CC/C(=N\NC(=O)NCc1cccc(O)c1)c1ccc(O)c(C)c1O | enzyme activity, inhibitor | 0.1 µM | inhibition | -3.4% |
| O=C(Nc1cccnn1)N1CC(C/C=C/c2cncc(Oc3ccc(C(F)(F)F)cn3)n2)C1 | cell-free assay, competition with immobilised ligand | 1 µM | remaining binding | 97% |
| COc1cc(Cl)c(C(=O)N[C@@H](CN[C@H]2CC[C@@H](N)CC2)Cc2ccc(C#N)cc2)cc1-c1ccc(CN[C@H](C)c2ccc(C)cc2)o1 | enzyme activity, inhibitor | 1 µM | remaining activity | 84% |
| COc1cc(C)c(Sc2cnc(NC(=O)c3ccc(N4CCN(CCCCCCCNC(=O)COc5cccc6c5C(=O)N(C5CCC(=O)NC5=O)C6=O)CC4)cc3)s2)cc1C(=O)N1CCN(C(C)=O)CC1 (stereo not shown) | cell-free assay | 1 µM | inhibition | > 90% |
| O=C(Nc1cnn(-c2csc(C(=O)NC3COC3)c2)c1)Nc1ccccc1Cl | enzyme activity, inhibitor | 5 µM | remaining activity | 94.5% |
| CCCOc1ccc(OC)c(F)c1C(=O)c1ccc(C(=O)N[C@@H]2CNC[C@H]2NC(=O)c2ccc3[nH]ncc3c2)cc1 | enzyme activity, inhibitor | 10 µM | remaining activity | -1% |
| CNC(=O)c1cc(Oc2ccc(NC(=O)Nc3ccc(Cl)c(C(F)(F)F)c3)cc2)ccn1 | enzyme activity, inhibitor | 10 µM | inhibition | 100% |
| CC(=O)C1=C(C)N(c2cccc(C(F)(F)F)c2)C(=O)N[C@@H]1c1ccc(C#N)nc1 | cell-free assay, competition with immobilised ligand | 1 µM | remaining binding | 100% |
| N#CCCc1ccc2c(c1)-c1[nH]c3ccc([N+](=O)[O-])cc3c1CC(=O)N2 | cell-free assay | 0.5 µM | remaining signal | 63% |
| c1ccc(N2CCN(Cc3nc4ccccc4[nH]3)CC2)nc1 | binding, competition with immobilised ligand | 1 µM | remaining binding | 100% |
| Cc1ccc(Nc2nccc(N(C)c3ccc4c(C)n(C)nc4c3)n2)cc1S(N)(=O)=O | enzyme activity, inhibitor | 10 µM | inhibition | 97% |
| O=C(NCCCC1CCCCC1)c1ccc(CNC(=O)c2cnn(-c3ccccc3)c2C(F)(F)F)cc1 | cell-free assay, competition with immobilised ligand | 0.1 µM | remaining binding | 100% |
| COc1cc2c(N3CCN(C(=O)Nc4ccc(OC(C)C)cc4)CC3)ncnc2cc1OCCCN1CCCCC1 | cell-free assay | 0.5 µM | remaining signal | 99.6% |
| CCC(=N\O)/C(C)=C/c1ccc(F)cc1 | cell-free assay, competition with immobilised ligand | 1 µM | remaining binding | 90% |
| Cc1cc(NC(=O)c2cccc3cc(-c4cccc5[nH]nc(N)c45)ccc23)ccc1F | enzyme activity, inhibitor | 0.1 µM | activity vs control | 99% |
| CC(=O)Nc1c(C(C)=O)c(=O)n(C)c2nc(-c3ccc(Cl)cc3Cl)c(-c3ccc(Cl)cc3)cc12 | cell-free assay, competition with immobilised ligand | 1 µM | remaining binding | 100% |
| Cc1sc(C(=O)NC2COC2)cc1-n1cc(NC(=O)Nc2c(F)cccc2Cl)cn1 | enzyme activity, inhibitor | 10 µM | remaining activity | 103% |
